These results are taken from ChEMBL document CHEMBL3286282, “Synthesis and antiproliferative activity of novobiocin analogues as potential hsp90 inhibitors” (Eur J Med Chem, 2014).

Active and inactive are the calls of the source. The rule behind the calls is not given here.

A short description of data set [1]: Retardation factor of the compound using CH2Cl2/MeOH at ratio of 95:5 as solvent system. The data set is classed as physicochemical.
The test system of data set [2] is MCF7. Kind of data set: Antiproliferative activity against ER-positive human MCF7 cells assessed as cell viability at 0.1 mM after 72 hrs by MTT assay. It counts as functional. Particulars: MCF7, 72 h, read-out: Activity. In outline:
(§1)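 MCF-7 (ER-positive) cells in DMEM with 2 mM L-glutamine, penicillin/streptomycin and 10% charcoal-treated FCS, seeded at 2500-5000 cells/well. Drugs added 24 h later in serial dilutions from 10 mM DMSO stocks, then exposed 72 h. MTT (500 µg/mL) for 3 h at 37 °C, formazan dissolved in DMSO, A570 read minus A650. Sextuplicates, three experiments.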
On the technique in general: Formazan colour is commonly taken as a measure of viable cells.

In data set [3] the test system is MCF7. Kind of data set: Growth inhibition of ER-positive human MCF7 cells after 72 hrs by MTT assay. It counts as functional. Particulars: MCF7, 72 h. In outline:
as §1

Data set [4] is described as follows: Retardation factor of the compound using CH2Cl2/AcOEt at ratio of 9:1 as solvent system. The data set is classed as physicochemical.
For data set [5], the target named is Heat shock protein HSP 90-beta (Homo sapiens) (UniProt P08238). Kind of data set: Inhibition of HSP90 in human MCF7 cells assessed as ER-alpha degradation at 100 uM after 24 hrs by western blot analysis. The data set is classed as cell-based. In a few lines:
(§2)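 MCF-7 cells grown to 50% confluence, exposed to 100 µM for 24 h with or without MG132 (5 µM). Lysed in Tris-HCl pH 7.5/NaCl/EGTA/Triton X-100 buffer with phosphatase and protease inhibitors. 20 µg protein run on SDS-PAGE. ERα probed with D12 monoclonal antibody (1 µg/mL, overnight 4 °C), detected by biotin/avidin-peroxidase. Nonspecific band used as loading control; DMSO as vehicle.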
For orientation: Immunoblotting shows a protein as a band on a membrane.

Data set [6] in a line: Retardation factor of the compound using CH2Cl2/c-hexane at ratio of 9:1 as solvent system. The data set is classed as physicochemical.
The nature of data set [7]: Retardation factor of the compound using CH2Cl2 as solvent system. It counts as physicochemical.
A short description of data set [8]: Retardation factor of the compound using Et2O/c-hexane at ratio of 8:2 as solvent system. The data set is classed as physicochemical.
Data set [9] relates to MCF7. Kind of data set: Growth inhibition of Faslodex-resistant human MCF7 cells after 72 hrs by MTT assay. It counts as functional. Particulars: MCF7, 72 h. In outline: (§3)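 ER-negative MDA-MB-231 cells and tamoxifen- or Faslodex-resistant MCF-7 cells, grown in DMEM with 10% charcoal-treated FCS and seeded at 2500-5000 cells/well. Drug serial dilutions added after 24 h from 10 mM DMSO stocks. After 72 h, MTT at 500 µg/mL for 3 h at 37 °C, then A570 read minus A650.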

Data set [10] deals with Heat shock protein HSP 90-beta (Homo sapiens) (UniProt P08238). Kind of data set: Inhibition of HSP90 in human MCF7 cells assessed as induction of Raf degradation at 100 uM after 24 hrs by western blot analysis. It counts as cell-based.
Heat shock protein HSP 90-beta (Homo sapiens), sequence (P08238 whole entry): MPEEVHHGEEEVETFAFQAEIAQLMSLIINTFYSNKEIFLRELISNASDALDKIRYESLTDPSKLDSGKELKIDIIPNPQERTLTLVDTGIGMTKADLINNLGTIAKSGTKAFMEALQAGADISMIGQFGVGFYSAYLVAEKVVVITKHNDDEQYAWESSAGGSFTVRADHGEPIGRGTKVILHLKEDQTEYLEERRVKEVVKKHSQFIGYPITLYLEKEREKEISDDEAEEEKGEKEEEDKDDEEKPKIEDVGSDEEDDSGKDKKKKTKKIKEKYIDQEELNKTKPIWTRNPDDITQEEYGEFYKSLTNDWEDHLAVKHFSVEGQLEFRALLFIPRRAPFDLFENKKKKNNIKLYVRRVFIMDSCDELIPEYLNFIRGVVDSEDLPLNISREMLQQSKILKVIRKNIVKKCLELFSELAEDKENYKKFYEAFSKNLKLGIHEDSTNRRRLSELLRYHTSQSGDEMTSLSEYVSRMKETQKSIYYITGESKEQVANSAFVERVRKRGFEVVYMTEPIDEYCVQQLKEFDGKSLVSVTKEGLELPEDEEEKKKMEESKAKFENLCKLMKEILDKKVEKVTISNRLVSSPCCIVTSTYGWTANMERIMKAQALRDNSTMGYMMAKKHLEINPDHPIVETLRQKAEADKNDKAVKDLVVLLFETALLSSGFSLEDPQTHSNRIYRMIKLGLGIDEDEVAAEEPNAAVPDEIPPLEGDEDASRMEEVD
For data set [11], the system named is MCF7. Kind of data set: Cell cycle arrest in human MCF7 cells assessed as accumulation at subG1 phase at 100 uM after 48 hrs by flow cytometry (reference value: 5%). The data set is classed as functional. In outline:
(§4)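 MCF-7 cells at 1.3 x 10^5 cells/mL exposed to 100 µM for 48 or 72 h, with DMSO control. Cells fixed in PBS/ethanol (30/70), then 10^4 cells incubated 30 min in PBS/0.2% Triton X-100/1 mM EDTA with propidium iodide (50 µg/mL) and RNase (0.5 mg/mL). Flow cytometry gave % cells per phase, with sub-G1 counted as apoptotic. Mean of two independent experiments.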

Data set [12] deals with Heat shock protein HSP 90-beta (Homo sapiens) (UniProt P08238). Kind of data set: Inhibition of HSP90 in human MCF7 cells assessed as ER-alpha degradation at 100 uM after 24 hrs by western blot analysis in presence of proteasome inhibitor MG132. The data set is classed as cell-based. In a few lines:
as §2

Data set [13] has as its system MCF7. The data set is described as follows: Cell cycle arrest in human MCF7 cells assessed as accumulation at S phase at 100 uM after 72 hrs by flow cytometry (reference value: 20.5%). The data set is classed as functional. In outline:
as §4
Background: In flow cytometry, cells or beads pass a laser one at a time.

Data set [14] relates to MCF7. Kind of data set: Cell cycle arrest in human MCF7 cells assessed as accumulation at subG1 phase at 100 uM after 72 hrs by flow cytometry (reference value: 9.5%). The data set is classed as functional. In outline:
as §4

Data set [15] has as its system MCF7. Kind of data set: Cell cycle arrest in human MCF7 cells assessed as accumulation at G2/M phase at 100 uM after 72 hrs by flow cytometry (reference value: 19%). The data set is classed as functional. In a few lines: as §4
The subject of data set [16] is RPMI-8226. The data set is described as follows: Growth inhibition of human RPMI8226 cells after 72 hrs by MTS assay. The data set is classed as functional. Particulars: RPMI-8226, 72 h. In a few lines:
(§5)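 Myeloma RPMI 8226 and LP-1 cells and prostate PC-3 cells, grown in RPMI 1640 with 2 mM L-glutamine and 10% heat-inactivated FBS, seeded at 2500-5000 cells/well. Drug dilutions added after 24 h. After 72 h, MTS reagent added and A492 read 2 or 3 h later. Run in triplicate, with each experiment done at least twice. GI50 taken relative to vehicle-treated cells.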

The test system of data set [17] is PC-3. Kind of data set: Growth inhibition of human PC3 cells after 72 hrs by MTS assay. It counts as functional. The conditions noted are these: PC-3, 72 h. In a few lines:
as §5

The test system of data set [18] is MDA-MB-231. Kind of data set: Growth inhibition of ER-negative human MDA-MB-231 cells after 72 hrs by MTT assay. The data set is classed as functional. Particulars: MDA-MB-231, 72 h. In outline:
as §3

For data set [19], the system named is MCF7. Kind of data set: Cell cycle arrest in human MCF7 cells assessed as accumulation at G0/G1 phase at 100 uM after 48 hrs by flow cytometry (reference value: 87%). The data set is classed as functional. In a few lines: as §4
The subject of data set [20] is MCF7. Kind of data set: Ratio of novobiocin GI50 to compound GI50 for human MCF7 cells. The data set is classed as functional.
For data set [21], the system named is MCF7. Kind of data set: Cell cycle arrest in human MCF7 cells assessed as accumulation at G2/M phase at 100 uM after 48 hrs by flow cytometry (reference value: 7%). It counts as functional. In a few lines:
as §4

Data set [22] deals with MCF7. Kind of data set: Cell cycle arrest in human MCF7 cells assessed as accumulation at G0/G1 phase at 100 uM after 72 hrs by flow cytometry (reference value: 60.5%). It counts as functional. In outline: as §4
Data set [23] deals with MCF7. Kind of data set: Cell cycle arrest in human MCF7 cells assessed as accumulation at S phase at 100 uM after 48 hrs by flow cytometry (reference value: 6%). The data set is classed as functional. In outline: as §4
Data set [24] addresses Heat shock protein HSP 90-beta (Homo sapiens) (UniProt P08238). Kind of data set: Inhibition of HSP90 in human MCF7 cells assessed as induction of Her2 degradation at 100 uM after 24 hrs by western blot analysis. The data set is classed as cell-based.
The subject of data set [25] is MCF7. Kind of data set: Growth inhibition of tamoxifen-resistant human MCF7 cells after 72 hrs by MTT assay. The data set is classed as functional. The conditions noted are these: MCF7, 72 h. In a few lines: as §3
The test system of data set [26] is LP-1. Kind of data set: Growth inhibition of human LP-1 cells after 72 hrs by MTS assay. The data set is classed as functional. The conditions noted are these: LP-1, 72 h. In outline:
as §5

For data set [27], the target named is Heat shock protein HSP 90-beta (Homo sapiens) (UniProt P08238). Kind of data set: Inhibition of HSP90 in human MCF7 cells assessed as induction of Cdk4 degradation at 100 uM after 24 hrs by western blot analysis. It counts as cell-based.
Data set [28] is described as follows: Retardation factor of the compound using CH2Cl2/AcOEt at ratio of 95:5 as solvent system. It counts as physicochemical.
A short description of data set [29]: Retardation factor of the compound using c-hexane/AcOEt at ratio of 8:2 as solvent system. The data set is classed as physicochemical.

Regarding `Cc1c(O)ccc2c(NCCN3CCOCC3)c(NC(=O)c3ccc4c(c3)CCC(C)(C)O4)c(=O)oc12`, the Rf in data set [1] turned out to be 0.2. In [2], the viability at 100 µM worked out at 87%.
`Cc1c(O)ccc2c(OS(=O)(=O)c3ccc4cccnc4c3)c(NC(=O)c3ccc4c(c3)CCC(C)(C)O4)c(=O)oc12`: the GI50 in data set [3] was 64 µM. Also, in [4], the Rf is recorded as 0.28. Moreover, the viability at 100 µM in data set [2] amounted to 22%. Moreover, the “ER-alpha degradation (active/inactive)” value in data set [5] is “Active”.
Regarding `COc1c(C#Cc2ccccc2)cc2c(OS(=O)(=O)c3ccc(C)cc3)c(NC(=O)c3ccc4c(c3)CCC(C)(C)O4)c(=O)oc2c1C`, in [6], the Rf came out at 0.1. For the same molecule, the viability at 100 µM in data set [2] is 90%.
With `COc1ccc(C#Cc2cc3c(OS(=O)(=O)c4ccc(C)cc4)c(NC(=O)c4ccc5c(c4)CCC(C)(C)O5)c(=O)oc3c(C)c2OC)cc1`, the Rf in data set [7] came to 0.2. For the same molecule, the viability at 100 µM in [2] is 89%.
Regarding `CC(=O)OC[C@H]1O[C@@H](Oc2ccc3c(N)c(NC(=O)c4ccc5c(c4)CCC(C)(C)O5)c(=O)oc3c2C)[C@H](OC(C)=O)[C@@H](OC(C)=O)[C@@H]1OC(C)=O`, the Rf in data set [8] came to 0.17. For the same molecule, in data set [2], the viability at 100 µM amounted to 71%.
Turning to `CC(=O)OC[C@H]1O[C@@H](Oc2ccc3c(OS(=O)(=O)c4ccc(C)cc4)c(NC(=O)c4ccc5c(c4)CCC(C)(C)O5)c(=O)oc3c2C)[C@H](OC(C)=O)[C@@H](OC(C)=O)[C@@H]1OC(C)=O`, the GI50 came to 25 µM in [9]; 6 µM in data set [3]; 2.5 µM in [16]; 25 µM in [17]; 10 µM in data set [18]; 30 µM in data set [25]. The same molecule came in with a GI50 in [26] of 5 µM. The inhibition result in [10], in data set [12], in [24] and in data set [27] was “inactive” in each case. The Activity in data set [11] was found to be 13%; in data set [13], 9.5%; in data set [14], 27%; in data set [15], 60%; in [19], 40%; in [21], 55%. Further, the values for the Activity in [22] and in data set [23] were 30% and 5.5%, respectively. Also, in [8], the Rf turned out to be 0.14. Further, in [2], the viability at 100 µM is 10%. The “ER-alpha degradation (active/inactive)” value in [5] is “Active”. Moreover, the Ratio in data set [20] came out at 40.
Take `C#Cc1cc2c(OS(=O)(=O)c3ccc(C)cc3)c(NC(=O)c3ccc4c(c3)CCC(C)(C)O4)c(=O)oc2c(C)c1OC`: the Rf in data set [28] was found to be 0.5. The viability at 100 µM in [2] worked out at 82%.
On to `Cc1ccc(S(=O)(=O)Oc2c(NC(=O)c3ccc4c(c3)CCC(C)(C)O4)c(=O)oc3c(C)c(O)ccc23)cc1`, for which, in [12], the inhibition entry was “inactive”. The “ER-alpha degradation (active/inactive)” value in [5] was “Active”.
For `COc1c(Br)cc2c(OC)c(NC(=O)c3ccc4c(c3)CCC(C)(C)O4)c(=O)oc2c1C`, the Rf in [28] was determined as 0.59; in data set [29], 0.19. The viability at 100 µM in data set [2] was 90%.

The term GI50 denotes the concentration that inhibits growth by half. A lower GI50 goes with more potent growth inhibition.
